Converted amounts (≈) assume the structure as drawn.
Columns and labels:
[1] = Solubility of the compound at pH 7.4; type: physicochemical; conditions: buffer
[2] = Metabolic stability of the compound in mouse liver microsomes assessed as compound remaining at 10 uM after 1 hr by LC/MS/MS analysis; type: ADME, Microsome; conditions: read-out: Stability
How it was run: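 Mouse liver microsomes at 0.5 mg/ml, test article at 10 μM, duplicate, 37 °C. Aliquots at t=0 and t=1 h; % parent remaining by LC/MS/MS. Positive control phenacetin conversion to acetaminophen; negative control NADPH-deficient mixture.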

[3] = target: T1, Phosphomannomutase 2 (Homo sapiens, UniProt O15305); test: Inhibition of human purified PMM2
T1 sequence (O15305 whole entry): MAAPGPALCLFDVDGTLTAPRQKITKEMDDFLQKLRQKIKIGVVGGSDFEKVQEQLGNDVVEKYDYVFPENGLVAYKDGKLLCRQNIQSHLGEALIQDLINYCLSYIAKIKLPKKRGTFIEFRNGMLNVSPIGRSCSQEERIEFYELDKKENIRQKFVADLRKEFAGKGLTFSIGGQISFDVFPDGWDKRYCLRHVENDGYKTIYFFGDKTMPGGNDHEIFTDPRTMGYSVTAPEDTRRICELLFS

[4] = target: T2, Mannose-6-phosphate isomerase (Homo sapiens, UniProt P34949); test: Inhibition of human purified phosphomannose isomerase
T2 sequence (P34949 whole entry): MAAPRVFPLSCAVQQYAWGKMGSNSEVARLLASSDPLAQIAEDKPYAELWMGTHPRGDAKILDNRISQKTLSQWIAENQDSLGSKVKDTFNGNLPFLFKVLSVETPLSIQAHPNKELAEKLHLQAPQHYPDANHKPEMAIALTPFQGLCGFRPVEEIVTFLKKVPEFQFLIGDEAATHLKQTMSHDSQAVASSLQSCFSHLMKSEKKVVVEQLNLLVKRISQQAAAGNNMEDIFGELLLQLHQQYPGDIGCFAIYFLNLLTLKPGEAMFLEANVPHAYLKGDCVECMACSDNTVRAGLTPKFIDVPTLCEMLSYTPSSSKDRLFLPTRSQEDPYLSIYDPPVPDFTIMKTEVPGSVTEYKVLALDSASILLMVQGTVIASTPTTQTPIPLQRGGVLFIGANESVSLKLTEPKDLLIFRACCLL

[5] = Metabolic stability of the compound in mouse plasma assessed as compound remaining at 10 uM after 3 hrs by LC/MS/MS analysis; type: ADME, cell-free; conditions: read-out: Stability
How it was run: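 Fresh mouse plasma with test article at 10 μM, run in duplicate at 37 °C. Sampled at t=0 and t=3 h; % parent remaining quantified by LC/MS/MS.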

[6] = system: Liver; test: Metabolic stability of the compound in rat liver S9 fraction at 10 uM after 2 hrs by LCMS analysis in presence of GSH transferase; type: ADME, subcellular; conditions: s9, 2 h
How it was run: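 The reaction was quenched by acetonitrile precipitation, and the supernatant was dried and reconstituted. Positive-ion electrospray LCMS tracked parent compound and GSH conjugates. Run in triplicate, with diclofenac as positive control.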

[7] = system: HeLa; test: Cytotoxicity against human HeLa cells at 12.5 to 100 uM after 2 hrs; type: cell-based
How it was run: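 HeLa cells at 70% confluency were preincubated with compound for 2 h at 37°C. They were then labelled with 50 μCi/mL ³H-mannose and 5 μCi/mL ³⁵S-Met/Cys for 1 h at 37°C, washed, and lysed in 10 mM Tris pH 7.4 with 1% NP-40. Proteins were precipitated with 10% TCA. ³⁵S incorporation read protein synthesis and toxicity; DMSO-treated cells served as the reference.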

[8] = Cmax in C57BL/6 mouse at 20 mg/kg, po; type: ADME, organism-based; design: dose 20 mg/kg, route oral; conditions: in vivo
How it was run: (§1)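 C57BL/6 mice, n=3 per dose, given single oral dose of 20 mg/kg (5 mg/kg IV arm run in parallel). Animals sacrificed for blood at 0.5, 1, 2, 4 and 6 hr after oral dosing; plasma separated by centrifugation, stored at -20°C, extracted with 2-fold excess acetonitrile, vortexed 3 min, centrifuged 15 min (7500g), supernatant quantified by LCMS.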

[9] = AUC (0 to t) in C57BL/6 mouse at 20 mg/kg, po; type: ADME, organism-based; design: dose 20 mg/kg, route oral; conditions: plasma; how it was run: as §1
[10] = Half life in C57BL/6 mouse at 20 mg/kg, po; type: ADME, organism-based; design: dose 20 mg/kg, route oral; conditions: in vivo
How it was run: (§2)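 C57BL/6 mice, n=3 per dose, dosed 5 mg/kg IV and 20 mg/kg PO. Blood collected at PO 0.5, 1, 2, 4, 6 hr and IV 10 min, 0.5, 1, 2, 4, 6 hr. Plasma separated by centrifugation, stored at -20°C, extracted with 2-fold excess acetonitrile (vortex 3 min, 15 min at 7500g), supernatant analysed by LCMS.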

[11] = system: Mus musculus; test: Oral bioavailability in C57BL/6 mouse at 20 mg/kg; type: ADME, organism-based; conditions: in vivo; how it was run: as §2
[12] = in vivo; conditions: C57BL/6, mouse, po, 20 mg/kg
[13] = Inhibition of human purified phosphomannose isomerase

SMILES: Cc1ccc(C)c(-n2sc3ccc(F)cc3c2=O)c1
- solubility [1]: 11 µg/mL (≈ 40.2 µM)
- remaining at 1 h, 10 µM [2]: 81%

SMILES: O=c1c2cc(F)ccc2sn1-c1ccc(F)cc1
- IC50 [3]: > 80 µM

SMILES: Cc1ccc(C)c(N2Cc3ccccc3C2=O)c1
- IC50 [4]: > 10 µM

SMILES: O=c1c2cc(F)ccc2sn1-c1cccc(F)c1
- IC50 [3]: > 20 µM

SMILES: O=c1c2ccccc2sn1-c1cccc(Cl)c1
- IC50 [3]: > 20 µM

SMILES: NC(=O)C1(NC(=O)CCCSc2ccc(Cl)cc2Cl)Cc2ccccc2C1
- IC50 [4]: 14 µM

SMILES: CN(C)c1ccc(-n2sc3ccccc3c2=O)cc1
- IC50 [4]: 1.9 µM
- IC50 [3]: 13.3 µM

SMILES: O=c1c2cc(F)ccc2sn1-c1ccccc1
- solubility [1]: 3.8 µg/mL (≈ 15.5 µM)
- remaining at 3 h, 10 µM [5]: 99%
- Stability [6]: Stable
- remaining at 1 h, 10 µM [2]: 85%
- Activity [7]: Non-toxic
- IC50 [3]: > 80 µM
- Cmax [8]: 162 nM
- AUC(0-t) [9]: 0.305 µM·h
- half-life [10]: 78 min
- F [11]: 35%
- Tmax [12]: 45 min

SMILES: CC(C)(C)c1ccc(-n2sc3ccccc3c2=O)cc1
- solubility [1]: 2.5 µg/mL (≈ 8.82 µM)
- remaining at 3 h, 10 µM [5]: 10%
- remaining at 1 h, 10 µM [2]: 62%
- Activity [7]: Non-toxic
- IC50 [3]: > 20 µM

SMILES: O=c1c2ccccc2sn1-c1cccc(I)c1
- IC50 [3]: > 20 µM

SMILES: O=c1c2ccccc2sn1-c1ccc2ccccc2c1
- IC50 [3]: > 20 µM

SMILES: O=C1c2ccccc2SC1c1ccccc1 (stereo not drawn)
- IC50 [4]: > 10 µM

SMILES: Cc1ccc(-n2sc3ccccc3c2=O)cc1
- IC50 [4]: 5.2 µM
- IC50 [3]: > 20 µM

SMILES: CN(C)c1cccc(-n2sc3ccccc3c2=O)c1
- IC50 [3]: > 20 µM

SMILES: O=c1c2ccccc2sn1-c1ccc(C(F)(F)F)cc1
- IC50 [4]: > 20 µM
- IC50 [3]: > 20 µM

SMILES: O=c1c2cc(F)ccc2sn1-c1ccccc1F
- IC50 [3]: > 20 µM

SMILES: Cc1ccc(C)c(-n2sc3cc(F)ccc3c2=O)c1
- solubility [1]: 22.5 µg/mL (≈ 82.3 µM)
- remaining at 3 h, 10 µM [5]: 48%
- remaining at 1 h, 10 µM [2]: 82.3%
- IC50 [4]: 1 µM

SMILES: O=c1c2cc(F)ccc2sn1-c1ccc(Cl)cc1
- IC50 [3]: > 20 µM

SMILES: Cc1ccccc1-n1sc2cc(F)ccc2c1=O
- IC50 [3]: > 20 µM

SMILES: COc1cccc(-n2sc3ccccc3c2=O)c1
- IC50 [3]: > 10 µM

SMILES: CCOC(=O)c1ccc(-n2sc3ccccc3c2=O)cc1
- IC50 [3]: > 20 µM

SMILES: O=c1c2ccccc2sn1-c1ccc(Cl)cc1
- IC50 [3]: > 20 µM

SMILES: Cc1ccc(C)c(-n2sc3ccccc3c2=O)c1
- IC50 [4]: 6.6 µM

SMILES: NC(=O)C1(NC(=O)CCCOc2ccc(Cl)cc2Cl)Cc2ccccc2C1
- IC50 [13]: 40 µM

SMILES: O=c1c2ccccc2sn1-c1cccc(C(F)(F)F)c1
- IC50 [3]: 13.9 µM

SMILES: Cc1cccc(-n2sc3ccccc3c2=O)c1
- IC50 [3]: > 20 µM

SMILES: NC(=O)C1(NC(=O)CCCNc2ccc(Cl)cc2Cl)Cc2ccccc2C1
- IC50 [4]: 50 µM

Source: ChEMBL document CHEMBL1772943, “Potent, selective, and orally available benzoisothiazolone phosphomannose isomerase inhibitors as probes for congenital disorder of glycosylation Ia” (J Med Chem, 2011)
